Results on four compounds are retold here after ChEMBL document CHEMBL5357047, “The development of thymol-isatin hybrids as broad-spectrum antibacterial agents with potent anti-MRSA activity” (RSC Med Chem, 2024).

Series [1] is described as follows: Selectivity index, ratio of IC50 for cytotoxicity against mouse L929 cells to MIC for antibacterial activity against clinically isolated Methicillin-resistant Staphylococcus aureus. Format: toxicity, cell-based. To be noted: read-out: Selectivity Index.
Series [2] concerns Staphylococcus aureus. Put plainly: Antibacterial activity against clinically isolated Methicillin-resistant Staphylococcus aureus assessed as inhibition of bacterial growth at 50 uM measured after 48 hrs by agar well diffusion method. Format: functional. The following applies: read-out: IZ.
In series [3] the test system is Klebsiella pneumoniae. Put plainly: Antibacterial activity against clinically isolated Klebsiella pneumoniae RBRJ019 assessed as inhibition of bacterial growth at 50 uM measured after 48 hrs by agar well diffusion method. Format: functional. To be noted: read-out: IZ. (In general: A growth-free zone around the sample is the usual read-out of agar diffusion tests.)

Series [4] concerns Staphylococcus aureus. The experiment in a line: Bactericidal activity against Methicillin-resistant Staphylococcus aureus ATCC 33591 assessed as inhibition of bacterial growth measured after 48 hrs by agar plate method. Format: functional. The procedure, abridged:
(§1)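 MBC: aliquots from microdilution wells without colour change subcultured on drug-free Mueller Hinton agar, 48 h at 37 °C aerobically. MBC is the lowest concentration with no visible growth. Triplicate.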

Series [5] relates to Staphylococcus aureus. The experiment in a line: Bactericidal activity against Staphylococcus aureus MTCC 740 assessed as inhibition of bacterial growth measured after 48 hrs by agar plate method. Format: functional. A digest of the protocol: as §1
The test system of series [6] is Staphylococcus aureus. Put plainly: Antibacterial activity against Staphylococcus aureus MTCC 740 assessed as inhibition of bacterial growth at 50 uM measured after 48 hrs by agar well diffusion method. Format: functional. The following applies: read-out: IZ.
Series [7] relates to Enterococcus faecalis. The experiment in a line: Antibacterial activity against Enterococcus faecalis MTCC 439 assessed as inhibition of bacterial growth at 50 uM measured after 48 hrs by agar well diffusion method. The following applies: read-out: IZ. Format: functional.
In series [8] the test system is Staphylococcus aureus. The experiment in a line: Bactericidal activity against clinically isolated Staphylococcus aureus RBRJ010 assessed as inhibition of bacterial growth measured after 48 hrs by agar plate method. Format: functional. The procedure, abridged:
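MBC: 10 μL from wells showing no INT colour change after broth microdilution subcultured on drug-free Mueller Hinton agar, 48 h at 37 °C aerobically; lowest concentration with no visible growth taken as MBC (μM). Triplicate.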

Series [9] concerns Klebsiella pneumoniae. Put plainly: Antibacterial activity against Klebsiella pneumoniae MTCC 109 assessed as inhibition of bacterial growth at 50 uM measured after 48 hrs by agar well diffusion method. Format: functional. To be noted: read-out: IZ.
Series [10] deals with Escherichia coli. Put plainly: Antibacterial activity against Escherichia coli MTCC 119 assessed as inhibition of bacterial growth at 50 uM measured after 48 hrs by agar well diffusion method. Format: functional. To be noted: read-out: IZ.
For series [11], the system named is Staphylococcus aureus. Put plainly: Antibacterial activity against Methicillin-resistant Staphylococcus aureus ATCC 33591 assessed as inhibition of bacterial growth at 50 uM measured after 48 hrs by agar well diffusion method. Format: functional. To be noted: read-out: IZ. The procedure, abridged: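 Agar well diffusion on Mueller Hinton agar seeded with bacteria at 0.5 McFarland. […] Incubated 48 h at 37 °C aerobically; zone of inhibition diameter (mm) measured. Triplicate.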

Series [12] deals with Escherichia coli. The experiment in a line: Antibacterial activity against clinically isolated Escherichia coli RBRJ005 assessed as inhibition of bacterial growth at 50 uM measured after 48 hrs by agar well diffusion method. Format: functional. To be noted: read-out: IZ.
In series [13] the test system is Staphylococcus aureus. The experiment in a line: Antibacterial activity against clinically isolated Staphylococcus aureus RBRJ010 assessed as inhibition of bacterial growth at 50 uM measured after 48 hrs by agar well diffusion method. Format: functional. The following applies: read-out: IZ.
Series [14] relates to Enterococcus faecalis. The experiment in a line: Antibacterial activity against clinically isolated Enterococcus faecalis RBRJ015 assessed as inhibition of bacterial growth at 50 uM measured after 48 hrs by agar well diffusion method. Format: functional. To be noted: read-out: IZ.
Series [15] has as its system Staphylococcus aureus. The experiment in a line: Antibacterial activity against Methicillin-resistant Staphylococcus aureus ATCC 33591 assessed as inhibition of bacterial growth measured after 48 hrs by broth microdilution method. Format: functional. In general terms: Broth dilution looks for growth in wells or tubes with falling amounts of substance.
The test system of series [16] is Staphylococcus aureus. Put plainly: Antibacterial activity against clinically isolated Staphylococcus aureus RBRJ010 assessed as inhibition of bacterial growth measured after 48 hrs by broth microdilution method. Format: functional.
In series [17] the test system is Escherichia coli. The experiment in a line: Antibacterial activity against clinically isolated Escherichia coli RBRJ013 assessed as inhibition of bacterial growth at 50 uM measured after 48 hrs by agar well diffusion method. Format: functional. The following applies: read-out: IZ.
The nature of series [18]: Cytotoxicity against mouse L929 cells assessed as reduction in cell viability measured after 72 hrs by MTT assay. Format: toxicity, cell-based. A digest of the protocol: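 L929 cells (ATCC) grown in DMEM with 10% FBS and penicillin/streptomycin at 37 °C, 5% CO2; seeded at 5 × 10^3 cells per well and exposed to serial dilutions for 72 h, paclitaxel as positive control. MTT (5 mg mL−1), formazan dissolved in DMSO, absorbance at 490 nm; viability relative to control after blank subtraction; IC50 in μM.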

The test system of series [19] is Klebsiella pneumoniae. Put plainly: Antibacterial activity against clinically isolated Klebsiella pneumoniae RBRJ024 assessed as inhibition of bacterial growth at 50 uM measured after 48 hrs by agar well diffusion method. Format: functional. The following applies: read-out: IZ.
The test system of series [20] is Staphylococcus aureus. Put plainly: Antibacterial activity against clinically isolated Methicillin-resistant Staphylococcus aureus assessed as inhibition of bacterial growth measured after 48 hrs by broth microdilution method. Format: functional.
Another series has as its system Enterobacter cloacae. The experiment in a line: Antibacterial activity against clinically isolated Enterobacter cloacae RBRJ017 assessed as inhibition of bacterial growth at 50 uM measured after 48 hrs by agar well diffusion method. Format: functional. The following applies: read-out: IZ.
In another series the test system is Acinetobacter baumannii. Put plainly: Antibacterial activity against clinically isolated Acinetobacter baumannii RBRJ027 assessed as inhibition of bacterial growth at 50 uM measured after 48 hrs by agar well diffusion method. Format: functional. To be noted: read-out: IZ.
Series [21] concerns Staphylococcus epidermidis. Put plainly: Antibacterial activity against Staphylococcus epidermidis MTCC 435 assessed as inhibition of bacterial growth at 50 uM measured after 48 hrs by agar well diffusion method. Format: functional. The following applies: read-out: IZ.
Series [22] deals with Staphylococcus aureus. Put plainly: Antibacterial activity against Staphylococcus aureus MTCC 740 assessed as inhibition of bacterial growth measured after 48 hrs by broth microdilution method. Format: functional.
The next series concerns Pseudomonas aeruginosa. Put plainly: Antibacterial activity against Pseudomonas aeruginosa MTCC 424 assessed as inhibition of bacterial growth at 50 uM measured after 48 hrs by agar well diffusion method. Format: functional. The following applies: read-out: IZ.
Series [23] has as its system Staphylococcus aureus. The experiment in a line: Bactericidal activity against clinically isolated Methicillin-resistant Staphylococcus aureus assessed as inhibition of bacterial growth measured after 48 hrs by agar plate method. Format: functional.

In general, MBC refers to the lowest tested concentration that kills the bacteria rather than only halting them. Usually MIC stands for the least concentration at which growth counts as inhibited. What is called IC50 is the concentration that inhibits the measured activity by half.

Values after ≈ are worked out from the molar mass of the structure shown.

For the compound `Cc1ccc(C(C)C)c(OCc2cn(CCCN3C(=O)C(=O)c4cc(Cl)ccc43)nn2)c1`, in series [1], the selectivity ratio was determined as 4. The zone of inhibition at 50 µM in the series on Staphylococcus aureus [2] is 21.3 mm; in the series with Klebsiella pneumoniae [3] it was 15.1 mm; in the series on Staphylococcus aureus [6], 22.1 mm; in the series with Enterococcus faecalis [7], 14.2 mm; in the series on Klebsiella pneumoniae [9], 14.3 mm; in the series with Escherichia coli [10], 14.2 mm. The zone of inhibition at 50 µM in the series with Staphylococcus aureus [11] was 20.5 mm; in the series on Escherichia coli [12], 15.2 mm; with Staphylococcus aureus [13], 21.2 mm; in the series on Enterococcus faecalis [14], 14.1 mm; in the series with Escherichia coli [17], 15.5 mm; in the series on Klebsiella pneumoniae [19], 14.8 mm. Besides, the zone of inhibition at 50 µM with Enterobacter cloacae was 15.7 mm; with Acinetobacter baumannii, 13.2 mm; in series [21], 18.2 mm; with Pseudomonas aeruginosa it was 13.3 mm. Moreover, the MBC in the series with Staphylococcus aureus [4] is 125 µM (≈ 56.6 µg/mL); in the series with Staphylococcus aureus [5], 31.2 µM (≈ 14.1 µg/mL); in the series on Staphylococcus aureus [8], 31.2 µM (≈ 14.1 µg/mL); in the series on Staphylococcus aureus [23], 62.5 µM (≈ 28.3 µg/mL). The minimum inhibitory concentration (MIC) with Staphylococcus aureus [15] turned out to be 62.5 µM (≈ 28.3 µg/mL); in the series on Staphylococcus aureus [16] it was 15.6 µM (≈ 7.07 µg/mL); in the series with Staphylococcus aureus [20], 31.2 µM (≈ 14.1 µg/mL); in the series on Staphylococcus aureus [22], 15.6 µM (≈ 7.07 µg/mL). In addition, the half-inhibitory concentration (IC50) at 72 h in [18] came out at 125 µM.

Take `Cc1ccc(C(C)C)c(OCc2cn(CCCN3C(=O)C(=O)c4cc(F)ccc43)nn2)c1`: the selectivity ratio in series [1] is 2. The zone of inhibition at 50 µM came out at 22.2 mm in the series with Staphylococcus aureus [2]; 15.4 mm with Klebsiella pneumoniae [3]; 24.1 mm with Staphylococcus aureus [6]; 16.4 mm in the series on Enterococcus faecalis [7]; 15.2 mm with Klebsiella pneumoniae [9]; 15.2 mm in the series with Escherichia coli [10]. Also, the zone of inhibition at 50 µM in the series with Staphylococcus aureus [11] was found to be 20.3 mm; in the series with Escherichia coli [12] it was 16.2 mm; in the series on Staphylococcus aureus [13], 23.2 mm; with Enterococcus faecalis [14], 15.3 mm; in the series on Escherichia coli [17], 16.2 mm; in the series with Klebsiella pneumoniae [19], 14.3 mm. Further, the zone of inhibition at 50 µM in the series on Enterobacter cloacae stood at 15.3 mm; in the series on Acinetobacter baumannii it was 14.7 mm; in series [21], 16.2 mm; in the series on Pseudomonas aeruginosa it was 16 mm. Also, the minimum bactericidal concentration (MBC) amounted to 125 µM (≈ 54.6 µg/mL) with Staphylococcus aureus [4], 15.6 µM (≈ 6.81 µg/mL) in the series on Staphylococcus aureus [5], 15.6 µM (≈ 6.81 µg/mL) with Staphylococcus aureus [8] and 31.2 µM (≈ 13.6 µg/mL) in the series with Staphylococcus aureus [23]. Moreover, the minimum inhibitory concentration (MIC) in the series on Staphylococcus aureus [15] turned out to be 62.5 µM (≈ 27.3 µg/mL); with Staphylococcus aureus [16], 7.8 µM (≈ 3.4 µg/mL); in the series on Staphylococcus aureus [20], 15.6 µM (≈ 6.81 µg/mL); with Staphylococcus aureus [22] it was 7.8 µM (≈ 3.4 µg/mL). Also, the concentration for half-maximal inhibition (IC50) at 72 h in series [18] worked out at 31.2 µM.

With `COc1ccc2c(c1)C(=O)C(=O)N2CCCn1cc(COc2cc(C)ccc2C(C)C)nn1`, the zone of inhibition at 50 µM with Staphylococcus aureus [2] was determined as 25.1 mm; with Klebsiella pneumoniae [3] it was 18.1 mm; in the series on Staphylococcus aureus [6], 25.3 mm; with Enterococcus faecalis [7], 12.6 mm; with Klebsiella pneumoniae [9], 17.3 mm; in the series on Escherichia coli [10], 16.5 mm. Besides, the zone of inhibition at 50 µM turned out to be 25.3 mm in the series with Staphylococcus aureus [11]; 17.2 mm in the series with Escherichia coli [12]; 23.3 mm in the series on Staphylococcus aureus [13]; 11.3 mm in the series on Enterococcus faecalis [14]; 15.4 mm in the series with Escherichia coli [17]; 17.6 mm with Klebsiella pneumoniae [19]. The zone of inhibition at 50 µM came to 13.5 mm in the series with Enterobacter cloacae, 12.3 mm in the series with Acinetobacter baumannii, 15.7 mm in [21] and 16.4 mm with Pseudomonas aeruginosa. The MBC with Staphylococcus aureus [4] was determined as 15.6 µM (≈ 7 µg/mL); in the series with Staphylococcus aureus [5] it was 125 µM (≈ 56.1 µg/mL); with Staphylococcus aureus [8], 31.2 µM (≈ 14 µg/mL); with Staphylococcus aureus [23], 7.8 µM (≈ 3.5 µg/mL). Further, the MIC in the series with Staphylococcus aureus [15] was 7.8 µM (≈ 3.5 µg/mL); in the series with Staphylococcus aureus [16], 15.6 µM (≈ 7 µg/mL); with Staphylococcus aureus [20], 3.9 µM (≈ 1.75 µg/mL); with Staphylococcus aureus [22], 62.5 µM (≈ 28 µg/mL).

`CC(=O)O[C@H]1C(=O)[C@@]2(C)[C@H]([C@H](OC(=O)c3ccccc3)[C@]3(O)C[C@H](OC(=O)[C@H](O)[C@@H](NC(=O)c4ccccc4)c4ccccc4)C(C)=C1C3(C)C)[C@]1(OC(C)=O)CO[C@@H]1C[C@@H]2O` [PACLITAXEL]: in series [18], the IC50 at 72 h amounted to 0.0625 µM.
